ABHD4 inh: inhibitors of mouse ABHD4; Q8VD66; purified mABHD4, FP-Rh probe fluorescence polarization; inhibition, % at 8.92 µM; hit rate 0.54% among 370,000; AID 720543;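 active = inhibition exceeding the mean over every tested compound plus 3 SD, cut at about 30% in these data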;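 note: 0% = plate median of compound wells and 100% = S159A mutant with DMSO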
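assay system = mABHD4 protein | compound dosing = single nominal dose of 8.92 µM, 0.89% DMSO final | read-out basis = percent inhibition of probe binding, normalized to plate controls | schedule = Enzyme–compound pre-incubation 45 min, then probe 60 min, both 25 °C | detection = fluorescence polarization, excitation 525 nm, emission 598 nm, BODIPY TMR filters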
DDE Tn7 FP inh: disrupts Tn7 cyclic peptide binding to fibrin D-Dimer-E complex. hit rate 0.13% among 370,000. AID 720508. P02675. inhibition, % at 8.3 µM. FP displacement of FITC-Tn7 peptide from fibrin DD(E); 0% = median of compound wells per plate;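 active = inhibition above the mean of compounds falling within the control limits plus 3 SD of them, cut at about 14% in these data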;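 note: 0% = plate median of compound wells and 100% = 10 µM Aha-Tn7 peptide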
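System: human fibrin DD(E); quantity: Fibrin-DD(E) at 2 µM final; also added: fluorescent Tn7 probe at 0.1 µM; compound dosing: single nominal test concentration of 8.3 µM per compound; schedule: 10 min preincubation, 3 h with tracer, room temperature; detection: fluorescence polarization of the labelled Tn7 tracer; repeats: one replicate per compound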
SIAE primary: human SIAE inhibition, primary screen. AID 1053197. Q9HAT2. SIAE FP-Rh probe binding, fluorescence polarization. inhibition, % at 9.66 µM. hit rate 0.69% among 370,000;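 active = inhibition above a cutoff: mean of compounds within the control limits plus 3 SD of those, cut at about 17% in these data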;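 note: 0% = plate median of compound wells and 100% = probe without SIAE protein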
Target sequence (Q9HAT2 whole entry, looked up): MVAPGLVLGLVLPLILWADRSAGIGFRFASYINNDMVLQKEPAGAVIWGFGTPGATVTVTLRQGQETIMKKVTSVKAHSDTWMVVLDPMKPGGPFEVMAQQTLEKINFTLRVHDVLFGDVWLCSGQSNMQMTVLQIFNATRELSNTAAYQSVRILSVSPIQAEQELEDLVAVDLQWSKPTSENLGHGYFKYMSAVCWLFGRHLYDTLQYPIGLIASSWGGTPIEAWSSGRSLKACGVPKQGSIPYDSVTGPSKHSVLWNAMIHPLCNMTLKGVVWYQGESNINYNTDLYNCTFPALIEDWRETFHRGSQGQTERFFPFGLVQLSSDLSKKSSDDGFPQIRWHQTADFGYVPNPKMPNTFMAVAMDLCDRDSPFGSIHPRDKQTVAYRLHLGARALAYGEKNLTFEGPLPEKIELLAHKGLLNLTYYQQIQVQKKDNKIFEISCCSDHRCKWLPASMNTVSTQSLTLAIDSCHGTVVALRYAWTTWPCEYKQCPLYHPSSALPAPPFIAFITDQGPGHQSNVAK
HTRA1 inh: HTRA1 (human) protease inhibition. hit rate 0.5% among 340,000. Q92743. inhibition, % at 5.96 µM. recombinant HTRA1, FP-rhodamine activity-based probe, fluorescence polarization; in the data active = inhibition above about 36%;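 note: 0% = enzyme with DMSO and 100% = wells lacking enzyme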
Tn6 DDE FP: DD(E)-Tn6 binding inhibition, primary FP screen; hit rate 0.21% among 370,000; Fibrin DD(E) TRITC-Tn6 fluorescence polarization displacement; inhibition, % at 8.3 µM; P02675;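 active = inhibition above a per-campaign cutoff: mean of compounds within control limits plus 3 SD, cut at about 15% in these data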;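 note: 0% = median of all compound wells on the plate and 100% = blocking peptide control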
TCR CD3 inh: human TCR-CD3 binding inhibition; inhibition, % at 9.4 µM; TAMRA-labeled TCR probe fluorescence, biochemical; hit rate 0.37% among 360,000; in the data active = inhibition above about 19%;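 note: recombinant mutant TCR 2C K166C tagged with TAMRA read by polarization; 0% = receptor in buffer alone and 100% = receptor with positive control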
SIAE confirm: confirmation of human SIAE inhibitors; shares compounds with SIAE primary; SIAE FP-Rh activity-based probe, fluorescence polarization; inhibition, % at 9.66 µM; hit rate 13% among 2,300;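 active = mean inhibition of the replicates above the hit cutoff set in the primary screen, cut at about 17% in these data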;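 note: 0% = SIAE with DMSO and probe and 100% = probe without SIAE; inhibitors lower polarization as more probe stays unbound to SIAE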
Active calls of the source: *; x = no result shown; ! = not active in a repeat. This is a sample that favours compounds with a hit; in the whole collection about 1.8% have one here.

SMILES	ABHD4 inh	DDE Tn7 FP inh	SIAE primary	HTRA1 inh	Tn6 DDE FP	TCR CD3 inh	SIAE confirm
CCOc1ccc(NC(=O)Cn2cc(C(=O)C3CC3)c3ccccc32)cc1	6	0	1	5	0	-6	x
O=C(C#Cc1ccccc1)Nc1ccccc1F	-4	3	-2	-1	2	7	x
CCCCn1c(N)c(N(C(=O)CSc2nnnn2-c2ccccc2)C2CCCC2)c(=O)[nH]c1=O	1	0	22*	-2	-1	-8	16
CC1=C(C(=O)Nc2ccc(C)cc2)C(c2ccco2)NC(=O)N1 (stereo not drawn)	0	-3	23*	4	9	-9	-9
O=C(O)CCCCCn1c(SCC(=O)N2CCCC2)nc2ccsc2c1=O	-2	2	-1	3	-2	2	x
O=C(CCc1c[nH]c2ccccc12)NCCc1ccc2c(c1)OCCO2	0	-2	17*	-1	-3	-2	-2
O=C(O)CC/C(=C\c1cc([N+](=O)[O-])ccc1Cl)c1nc2ccccc2s1	-10	0	-4	-6	-3	7	x
COc1cc(CNc2ncnc3c2[nH]c2ccc(C)cc23)cc(OC)c1	22	-4	37*	-5	-8	-11	13
COc1ccc(COC(=O)CCCN=C2NS(=O)(=O)c3ccccc32)cc1F	3	-5	-2	2	-4	-5	x
O=C(N/N=C/C=C/c1ccco1)c1cccc([N+](=O)[O-])c1	14	3	17*	19	4	3	-6
COc1ccc(CNC(=O)CSc2nc3c([nH]2)c(=O)n(C)c(=O)n3C)cc1	-5	-4	3	x	2	x	x
CC(Oc1ccc2c3c(c(=O)oc2c1)CCCC3)C(=O)NCCN1CCOCC1 (stereo not drawn)	-2	-3	-2	2	3	-12	x
CC(=O)NC(=S)Nc1ccc(NC(=S)NC(=O)/C=C/c2ccco2)cc1	-7	4	31*	0	-1	0	-28
COc1ccc(NC(=O)CC2C(=O)N(C)C(=S)N2Cc2ccco2)cc1 (stereo not drawn)	7	-6	20*	-4	1	10	4
O=C(COC(=O)/C=C/c1cccs1)Nc1nc(-c2cccc(Br)c2)cs1	9	5	30*	-5	-2	-1	16
O/N=C/c1cccc[n+]1CCCCCC[n+]1ccccc1/C=N/O	-4	2	4	16	5	6	x
Cc1c(C)n(C)c2ccc(C(=O)NCCCN3CCN(C)CC3)cc12	1	-3	6	5	-2	-3	x
CCOC(=O)c1sc2ccc(S(=O)(=O)N3CCOCC3)cc2c1N	6	-2	1	-3	-10	1	x
O=C(Nc1ccc(N2CCOCC2)cc1)c1cc(-c2ccncc2)nc2ccccc12	7	-3	0	2	-6	2	x
Cc1ccccc1NC(=S)N1CCN(c2ccccc2)CC1	-1	-2	18*	8	-5	4	3
COc1cc2[nH]c(=O)n(C3CCCCC3)c(=O)c2cc1OC	-7	1	-5	2	2	0	x
Cc1ccc(Nc2nnc(SCC(=O)Nc3ccccc3[N+](=O)[O-])s2)cc1	1	-7	25*	0	-3	1	0
CC/C(Cc1ccccc1)=N\NC(=O)c1cc([N+](=O)[O-])cc([N+](=O)[O-])c1	7	5	-3	2	-4	-4	x
CC(=O)Nc1c2c(nn1-c1cccc(Cl)c1)CS(=O)(=O)C2	3	-1	18*	-1	0	2	-5
CCCS(=O)(=O)NC(=O)C1(C)CCN(C(=O)c2ccc(F)c(C)c2)C1 (stereo not drawn)	3	-2	-5	x	5	4	x
SMILES	ABHD4 inh	DDE Tn7 FP inh	SIAE primary	HTRA1 inh	Tn6 DDE FP	TCR CD3 inh	SIAE confirm
COc1cc(OC)c2cc(C(=O)N/N=C/c3ccccc3O)[nH]c2c1	9	4	25*	25	-5	16	5
O=C(CN1C2CCCC1CC(NC(=O)C1CCCCC1)C2)Nc1ccccc1C(F)(F)F (stereo not drawn)	0	6	1	2	-2	-1	x
Cc1cc(C)c2c(=O)cc(C(F)F)oc2c1	-3	1	0	1	-2	-5	x
COc1ccc2c(c1)CCCN2C(=O)C1CCCN(S(=O)(=O)c2cc(OC)ccc2OC)C1 (stereo not drawn)	-4	12	-1	x	6	x	x
CCCc1cc(=O)[nH]c(SCC(=O)Nc2sccc2C#N)n1	13	1	17*	-3	9	-7	3
Cc1nn(C)cc1S(=O)(=O)N1CCN(c2ccccc2)CC1	0	3	4	4	6	-6	x
Cc1nn(C)c(C(=O)N/N=C/c2ccncc2)c1Cl	0	-1	7	2	-4	-2	x
Cc1ccc(OCC(=O)Nc2ccc3c4c(cccc24)CC3)c(C)c1	-2	-1	-2	-3	-2	6	x
COC(=O)CC1C(=O)NCCN1C(=O)CSc1nc2cc(Cl)ccc2o1 (stereo not drawn)	-4	-3	21*	-2	2	2	3
COc1ccc(-c2ncccc2O)cc1	-7	2	1	0	-2	-4	x
COc1ccc(C(=O)C[n+]2ccccc2/C=N/O)cc1	-2	1	18*	1	-5	-2	6
Cc1cc(C)n(CC(=O)NNC(=O)c2ccc(OC(F)(F)F)cc2)n1	8	-3	3	1	4	2	x
CCCCC(=O)c1ccc(O)cc1	-3	-4	5	-1	-7	11	x
COc1ccccc1OCCSc1nc2ccccc2n1CC(N)=O	-3	1	17*	3	-1	3	-2
CC(C)NC(=S)Nc1ccc2cn[nH]c2c1	0	-6	19*	9	5	11	-6
CC1CCC(C(C)C)C(OC(=O)COC(=O)c2cc(O)ccc2N)C1 (stereo not drawn)	26	-4	20*	18	-9	5	9
CS(=O)(=O)c1ccc(Cl)c(NC(=O)c2cccc(N3C(=O)CCC3=O)c2)c1	6	8	19*	0	1	-11	3
COc1cc(/C=N/NC(N)=O)ccc1OC(=O)c1cccs1	-1	5	1	7	4	-1	x
CCn1c(C)nc2cc(C(=O)NNC(=S)Nc3ccccc3)ccc21	0	3	0	2	-3	11	x
